Calls of active or inactive are those of the source.
Key:
Mus musculus [1] = assay: Evaluated for toxicity by using rotarod test at in mice 30 min; - = No activity at 600 mg/kg.; assay type: organism-based; set-up: dose 600 mg/kg; conditions: in vivo, 0.5 h
Procedure, shortened: (§1)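 Neurotoxicity in male Carworth Farms number-one mice dosed ip in 30% PEG 400 at 30, 100, 300 and sometimes 600 mg/kg, tested 30 min or 4 h later. Mice placed on a 1-in. knurled rod rotating at 6 rpm; toxicity means failure to stay on the rod for 1 min. Scored by the lowest toxic dose; footnotes record loss of righting reflex or lethality.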

Mus musculus [2] = assay: Evaluated for toxicity by using rotarod test in mice at 4 hr; - = No activity at 600 mg/kg.; assay type: organism-based; set-up: dose 600 mg/kg; conditions: in vivo; procedure, shortened: as §1
Mus musculus [3] = assay: Anticonvulsant activity against MES (maximal electroshock) induced seizure in mice at 4 hr; - = No activity at 600 mg/kg.; assay type: functional, organism-based; set-up: dose 600 mg/kg
Procedure, shortened: (§2)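 Male Carworth Farms number-one mice; compounds in 30% polyethylene glycol 400, given ip at 30, 100 and 300 mg/kg, some also at 600 mg/kg. Maximal electroshock challenge at 30 min or 4 h after dosing. Scored by the lowest dose giving protection (++++ 30, +++ 100, ++ 300, + 600 mg/kg; - none at 600).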

Mus musculus [4] = assay: Anticonvulsant activity against scMet (subcutaneous metrazole) induced seizure in mice at 30 min; - = No activity at 600 mg/kg.; assay type: functional, organism-based; set-up: dose 600 mg/kg
Procedure, shortened: (§3)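 Male Carworth Farms number-one mice dosed ip (30% PEG 400) at 30, 100, 300 and in some cases 600 mg/kg. Pentylenetetrazole 85 mg/kg given sc as a 0.5% solution in the posterior midline, at 30 min or 4 h. Protection means no clonic spasm of at least 5 s within 30 min. Scored by the lowest protective dose.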

Mus musculus [5] = assay: Anticonvulsant activity against MES (maximal electroshock) induced seizure in mice at 30 min; + = Activity at 600 mg/kg.; assay type: functional, organism-based; set-up: dose 600 mg/kg; procedure, shortened: as §2
Mus musculus [6] = assay: Anticonvulsant activity against scMet (subcutaneous metrazole) induced seizure in mice at 4 hr; - = No activity at 600 mg/kg.; assay type: functional, organism-based; set-up: dose 600 mg/kg; procedure, shortened: as §3
Mus musculus [7] = assay: Evaluated for toxicity by using rotarod test at in mice 30 min; +++ indicates activity at 100 mg/kg *-Loss of righting reflex at less than 600 mg/kg; assay type: organism-based; conditions: in vivo, 0.5 h; procedure, shortened: as §1
Mus musculus [8] = species: Mus musculus; assay: Evaluation of neurologic deficit by rotarod procedure in mice; assay type: functional
Procedure, shortened: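 Male Carworth Farms number-one mice were dosed ip (30% PEG 400 vehicle) and placed on a 1-in. knurled plastic rod rotating at 6 rpm. Neurotoxicity meant failure to stay on the rod for 1 min. TD50 was determined graphically.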

Mus musculus [9] = assay: Anticonvulsant activity against MES (maximal electroshock) induced seizure in mice at 4 hr; +++ indicates activity at 100 mg/kg.; assay type: functional, organism-based; set-up: dose 100 mg/kg
Procedure, shortened: (§4)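 Male Carworth Farms number-one mice received the compound ip in 30% polyethylene glycol 400. Doses were 30, 100 and 300 mg/kg, with 600 mg/kg in some cases. Maximal electroshock seizure protection was scored at 30 min and 4 h after dosing. Activity is coded by the lowest effective dose.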

[10] = Protective index (PI) which is defined as the ratio of TD50 to the ED50 (ScMet).; assay type: functional
Procedure, shortened: (§5)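 Both values come from ip dosing in 30% PEG 400 to male Carworth Farms number-one mice and were derived by the graphical method.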

Mus musculus [11] = species: Mus musculus; assay: Evaluation of inhibitory activity aagainst MES induced convulsions in mice.; assay type: functional
Procedure, shortened: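 Quantitative MES test in male Carworth Farms number-one mice. Compound in 30% polyethylene glycol 400, given ip at graded doses. Median effective dose (ED50) read by the graphical method.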

Mus musculus [12] = assay: Anticonvulsant activity against MES (maximal electroshock) induced seizure in mice at 30 min; +++ = Activity at 100 mg/kg.; assay type: functional, organism-based; set-up: dose 100 mg/kg; procedure, shortened: as §4
Mus musculus [13] = assay: Anticonvulsant activity against scMet (subcutaneous metrazole) induced seizure in mice at 4 hr; ++ indicates activity at 300 mg/kg.; assay type: functional, organism-based; set-up: dose 300 mg/kg
[14] = Protective index (PI) which is defined as the ratio of TD50 to the ED50 (MES).; assay type: functional; procedure, shortened: as §5
Mus musculus [15] = species: Mus musculus; assay: Evaluation of inhibitory activity against scMet induced convulsions in mice; assay type: functional
Mus musculus [16] = assay: Evaluated for toxicity by using rotarod test in mice at 4 hr; ++ indicates activity at 300 mg/kg.; assay type: organism-based; set-up: dose 300 mg/kg; conditions: in vivo; procedure, shortened: as §1
Mus musculus [17] = assay: Anticonvulsant activity against scMet (subcutaneous metrazole) induced seizure in mice at 4 hr; ++ = Activity at 300 mg/kg.; assay type: functional, organism-based; set-up: dose 300 mg/kg
Mus musculus [18] = assay: Evaluated for toxicity by using rotarod test at in mice 30 min; +++ = Activity at 100 mg/kg, *-Loss of righting reflex at less than 300 mg/kg; assay type: organism-based; conditions: in vivo, 0.5 h; procedure, shortened: as §1
Mus musculus [19] = assay: Anticonvulsant activity against MES (maximal electroshock) induced seizure in mice at 4 hr; +++ = Activity at 100 mg/kg.; assay type: functional, organism-based; set-up: dose 100 mg/kg; procedure, shortened: as §4
Mus musculus [20] = species: Mus musculus; assay: Evaluation of inhibitory activity against scMet induced convulsions in mice; NA = No activity.; assay type: functional, organism-based
Mus musculus [21] = assay: Evaluated for toxicity by using rotarod test in mice at 4 hr; ++ = Activity at 300 mg/kg.; assay type: organism-based; set-up: dose 300 mg/kg; conditions: in vivo; procedure, shortened: as §1
Mus musculus [22] = assay: Evaluated for toxicity by using rotarod test in mice at 4 hr; + indicates activity at 600 mg/kg.; assay type: organism-based; set-up: dose 600 mg/kg; conditions: in vivo; procedure, shortened: as §1
Mus musculus [23] = assay: Anticonvulsant activity against scMet (subcutaneous metrazole) induced seizure in mice at 30 min; ++ indicates activity at 600 mg/kg.; assay type: functional, organism-based; set-up: dose 600 mg/kg
Mus musculus [24] = assay: Anticonvulsant activity against MES (maximal electroshock) induced seizure in mice at 4 hr; ++ = Activity at 300 mg/kg.; assay type: functional, organism-based; set-up: dose 300 mg/kg; procedure, shortened: as §4
Mus musculus [25] = assay: Evaluated for toxicity by using rotarod test at in mice 30 min; ++ indicates activity at 300 mg/kg,*-Loss of righting reflex at less than 300 mg/kg; assay type: organism-based; conditions: in vivo, 0.5 h; procedure, shortened: as §1
Mus musculus [26] = assay: Anticonvulsant activity against scMet (subcutaneous metrazole) induced seizure in mice at 4 hr; ++ indicates activity at 600 mg/kg.; assay type: functional, organism-based; set-up: dose 600 mg/kg
Mus musculus [27] = assay: Evaluated for toxicity by using rotarod test in mice at 4 hr; - = no activity observed at 600 mg/Kg; assay type: organism-based; conditions: in vivo; procedure, shortened: as §1
Mus musculus [28] = assay: Anticonvulsant activity against scMet (subcutaneous metrazole) induced seizure in mice at 4 hr; - = no activity observed at 600 mg/Kg; assay type: functional, organism-based
Mus musculus [29] = assay: Anticonvulsant activity against MES (maximal electroshock) induced seizure in mice at 30 min; - = no activity observed at 600 mg/Kg; assay type: functional, organism-based; procedure, shortened: as §4
Mus musculus [30] = assay: Anticonvulsant activity against MES (maximal electroshock) induced seizure in mice at 4 hr; - = no activity observed at 600 mg/Kg; assay type: functional, organism-based; procedure, shortened: as §4
Mus musculus [31] = assay: Anticonvulsant activity against scMet (subcutaneous metrazole) induced seizure in mice at 30 min; - = no activity observed at 600 mg/Kg; assay type: functional, organism-based
Mus musculus [32] = assay: Evaluated for toxicity by using rotarod test at in mice 30 min; - = no activity observed at 600 mg/Kg; assay type: organism-based; conditions: in vivo, 0.5 h; procedure, shortened: as §1

Compound: CNC(=O)c1ccc(N)cc1
- Toxicity (Mus musculus [1]): Not toxic
- Toxicity (Mus musculus [2]): Not toxic
- Activity (Mus musculus [3]): Not toxic
- Activity (Mus musculus [4]): Not toxic
- Activity (Mus musculus [5]): Activity at 600 mg/kg
- Activity (Mus musculus [6]): Not toxic

Compound: CN(Cc1ccccc1)C(=O)c1ccc(N)cc1
- Toxicity (Mus musculus [7]): activity at 100 mg/kg *-Loss of righting reflex at less than 600 mg/kg
- TD50 (Mus musculus [8]): 98.1 mg/kg
- Activity (Mus musculus [9]): Activity at 100 mg/kg
- PI [10]: 1.2
- ED50 (Mus musculus [11]): 52.6 mg/kg
- Activity (Mus musculus [12]): Activity at 100 mg/kg
- Activity (Mus musculus [13]): Activity at 100 mg/kg
- PI [14]: 1.9
- ED50 (Mus musculus [15]): 81.7 mg/kg
- Toxicity (Mus musculus [16]): activity at 100 mg/kg *-Loss of righting reflex at less than 600 mg/kg

Compound: Nc1ccc(C(=O)NCc2ccccc2)cc1
- Activity (Mus musculus [17]): Activity at 100 mg/kg
- Toxicity (Mus musculus [18]): Activity at 100 mg/kg, *-Loss of righting reflex at < 300 mg/kg
- TD50 (Mus musculus [8]): 83.4 mg/kg
- Activity (Mus musculus [19]): Activity at 100 mg/kg
- Activity (Mus musculus [4]): Not toxic
- ED50 (Mus musculus [20]): inactive
- Toxicity (Mus musculus [21]): Activity at 100 mg/kg, *-Loss of righting reflex at < 300 mg/kg
- PI [14]: 3.6

Compound: CCCNC(=O)c1ccc(N)cc1
- Toxicity (Mus musculus [22]): activity at 300 mg/kg,*-Loss of righting reflex at less than 300 mg/kg
- Activity (Mus musculus [23]): Activity at 100 mg/kg
- Activity (Mus musculus [24]): Activity at 100 mg/kg
- Activity (Mus musculus [12]): Activity at 100 mg/kg
- Toxicity (Mus musculus [25]): activity at 300 mg/kg,*-Loss of righting reflex at less than 300 mg/kg
- Activity (Mus musculus [26]): Activity at 100 mg/kg

Compound: Nc1ccc(C(=O)NC(c2ccccc2)c2ccccc2)cc1
- Toxicity (Mus musculus [27]): Not toxic
- Activity (Mus musculus [28]): Not toxic
- Activity (Mus musculus [29]): Not toxic
- Activity (Mus musculus [30]): Not toxic
- Activity (Mus musculus [31]): Not toxic
- Toxicity (Mus musculus [32]): Not toxic
